Most compounds without a hit are left out; they make up all but 1.5% or so of the library.
CCR6 antag: blocks CCL20-driven beta-arrestin recruitment at human CCR6; inhibition, % at 20 µM; actives 0.49% (n = 340,000); CHO-K1 CCR6 PathHunter beta-arrestin, luminescence, CCL20-stimulated; P51684; AID 493098;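 active = compounds whose inhibition of the agonist-driven luminescence signal at 20 µM reaches about 50%, limit read from the data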;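 note: cells stimulated with CCL20 at 14 nM final; plate controls were DMSO with CCL20 for no effect and DMSO without agonist for full effect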
Target sequence (P51684 whole entry, looked up): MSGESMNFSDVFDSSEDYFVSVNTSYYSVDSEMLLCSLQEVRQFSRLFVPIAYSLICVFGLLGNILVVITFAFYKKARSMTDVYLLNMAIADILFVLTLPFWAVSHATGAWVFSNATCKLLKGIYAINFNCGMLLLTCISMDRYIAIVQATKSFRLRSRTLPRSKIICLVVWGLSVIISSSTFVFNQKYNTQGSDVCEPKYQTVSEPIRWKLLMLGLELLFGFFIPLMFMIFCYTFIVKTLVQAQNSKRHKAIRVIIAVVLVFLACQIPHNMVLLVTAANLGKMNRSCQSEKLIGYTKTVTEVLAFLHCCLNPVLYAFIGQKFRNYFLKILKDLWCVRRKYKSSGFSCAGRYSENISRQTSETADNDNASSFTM
APJ antag: antagonists of human APJ apelin receptor; P35414; CHO-K1 APJ beta-arrestin complementation, luminescence; inhibition, % at 20 µM; actives 0.32% (n = 330,000); AID 2521;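 active = inhibition above about 40% at 20 µM, limit read from the data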;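 note: cells challenged with 10 nM apelin-13 agonist together with compound; plate controls were apelin-13 plus DMSO wells for no effect and DMSO wells lacking apelin-13 for full effect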
CXCR6 block: blocks human CXCR6 beta-arrestin recruitment | actives 0.36% (n = 360,000) | inhibition, % at 20 µM | O00574 | AID 602244 | CHO-K1 PathHunter CXCR6 beta-arrestin, luminescence; in the data active = inhibition above about 34%, passing the limit was not always enough;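 note: antagonist mode with CXCL16 agonist at 10 nM final; 0% = 10 nM CXCL16 with DMSO and 100% = unstimulated wells without agonist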
EBI2 block: blocks human EBI2 receptor beta-arrestin signaling; EBI2 beta-arrestin recruitment, luminescence, 7a,25-OHC stimulated; AID 651636; P32249; actives 0.81% (n = 360,000); inhibition, % at 5 µM; in the data active = inhibition above about 38%;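 note: enzyme fragment complementation signal reports receptor beta-arrestin coupling in cells; 0% = agonist plus DMSO wells and 100% = wells without agonist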
APJ ag: APJ receptor agonism. CHO-K1 APJ PathHunter beta-arrestin, luminescence; 0% DMSO wells, 100% apelin. activation, % at 20 µM. actives 0.11% (n = 330,000). AID 2520;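 active = activation more than six SD over the plate average, tested at 20 µM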;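 note: 0% = DMSO alone and 100% = apelin-13 at 10 nM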
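Material: engineered CHO-K1 APJ arrestin reporter cells; amount: 1000 CHO-K1 reporter cells seeded per well; incubation: compound stimulation 90 min at 25 °C, detection 60 min; signal: luminescent beta-gal fragment complementation, chemiluminescent substrate; read-out basis: APJ agonist activity; controls: DMSO-only wells as negative, 10 nM Apelin-13 as positive control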
EBI2 antag conf: confirmation of human EBI2 receptor antagonists; shares compounds with EBI2 block; EBI2 beta-arrestin luminescence, 7a,25-OHC antagonism; inhibition, % at 5 µM; actives 29% (n = 2,400); AID 651997;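 active = inhibition of at least 50%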
EBI2 ag: EBI2 agonism counter-screen; EBI2-expressing cells, agonist mode, luminescence, 60 min; 0% vehicle, 100% 7α,25-dihydroxycholesterol control; 2,400 tested, under 10 active; activation, % at 5 µM; shares compounds with EBI2 block;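 active = activation of at least 50%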
bGal cs: counter-screen for EBI2 antagonists: E. coli beta-galactosidase inhibition; shares compounds with EBI2 block; inhibition, % at 5 µM; actives 1% (n = 2,400); purified beta-galactosidase, luminescent Galacton Star, 15 min;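 active = replicate-average signal at least 3 plate SD below neutral wells, shown as high inhibition, flagging enzyme-inhibiting false positives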;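 note: 0% = DMSO wells with enzyme and 100% = wells lacking enzyme; higher means stronger loss of beta-gal luminescence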
An asterisk follows results filed as active; x = not tested or not shown.

SMILES | CCR6 antag | APJ antag | CXCR6 block | EBI2 block | APJ ag | EBI2 antag conf | EBI2 ag | bGal cs
Cc1cc(Cl)ccc1C(=O)C1CCCN(C2CCSCC2)C1 (stereo unspecified) | 16.0 | 5.8 | 3.2 | 17.0 | -3.0 | x | x | x
O=C(c1cc2cc(Br)ccc2[nH]1)N1CCC2(CC1)OCCO2 | -9.2 | -5.2 | -0.4 | 84.2* | -1.2 | 66.8* | 2.1 | -0.6
CCOC(=O)[C@]12Cc3cc(OC)ccc3[C@H]1N(C)C(=O)c1ccccc12 | x | x | 8.9 | 5.7 | x | x | x | x
COC(=O)C1=C(c2ccc(S(C)(=O)=O)cc2)C[C@@H]2CC[C@H]1N2C(=O)NCc1cccc2ccccc12 | 17.4 | 16.6 | -2.0 | -4.6 | -2.7 | x | x | x
COc1ccccc1CN1CCN(C(=O)COc2ccc3ccccc3c2)CC1 | 8.8 | -6.8 | -6.1 | 70.2* | -14.2 | 46.9 | 4.0 | 2.3
O=C(COc1ccccc1)N1CCN(C2CC3CCC2C3)CC1 (stereo unspecified) | 12.2 | -6.2 | -5.3 | 36.7 | -4.0 | x | x | x
O=C(COc1ccc2ccccc2c1)N1CCN(CC2CC3C=CC2C3)CC1 (stereo unspecified) | 2.8 | 0.2 | -7.3 | 84.9* | -2.6 | 62.6* | -0.9 | -4.3
O=c1c(C=NCCN2CCNCC2)c(O)n(C2CCCCC2)c(=O)n1C1CCCCC1 | -18.1 | 15.2 | -7.0 | 7.5 | -1.8 | x | x | x
O=C(COc1ccc(Br)cc1)N1CCN(Cc2ccc3c(c2)OCO3)CC1 | 10.3 | -7.9 | -4.9 | 91.7* | -0.5 | 70.3* | -0.4 | -8.8
CSc1ccc(CN2CCN(C(=O)COc3ccc(C)cc3)CC2)cc1 | 7.0 | -1.2 | 0.2 | 92.1* | 3.6 | 70.5* | 2.1 | -4.1
C=CC12CN(C)C3C4COC(CC41)C1(C(=O)Nc4ccccc41)C32 (stereo unspecified) | x | x | -4.5 | -5.0 | x | x | x | x
CCC(C)OC(=O)c1c(N)n(Cc2cccs2)c2nc3ccccc3nc12 (stereo unspecified) | -26.9 | 17.0 | 20.5 | 44.4* | -4.1 | 39.3 | -1.6 | -20.8
COCCCn1c(N)c(C(=O)OC(C)COC)c2nc3ccccc3nc21 (stereo unspecified) | 5.4 | 26.8 | 14.5 | -2.3 | -3.9 | x | x | x
Cc1ccc(OCC(=O)N2CCN(C3CCC(c4ccccc4)CC3)CC2)cc1 (stereo unspecified) | 2.6 | 10.6 | -2.0 | 82.1* | -2.3 | 64.3* | 1.6 | 1.8
CCOC(=O)[C@@H]1[C@H]2COc3ccc(Br)cc3[C@H]2N2C(=O)N(c3cccc(C)c3)C(=O)[C@]12C | 7.3 | 24.0 | -3.7 | 11.9 | -2.9 | x | x | x
CCOC(=O)[C@]12Cc3cc(OC)ccc3[C@H]1N(C1CCCCC1)C(=O)c1ccccc12 | x | x | 16.7 | 63.8* | x | 20.6 | 0.8 | -15.1
CCOC(=O)[C@]12Cc3cc4ccccc4cc3[C@H]1N(Cc1ccccc1)C(=O)c1cc(OC)ccc12 | x | x | -0.9 | 9.6 | x | x | x | x
COc1ccc(OCC(=O)N2CCN(Cc3c[nH]c4ccccc34)CC2)cc1 | -11.2 | x | 1.4 | 47.5* | x | 29.0 | 1.7 | 2.4
COc1cc2c(cc1OC)C13CCN4C=C5CCOC6CC(=O)N2C1C6C5CC43 (stereo unspecified) | -8.2 | x | -7.3 | 1.2 | x | x | x | x
CCOC(=O)[C@]12Cc3ccc(C)cc3[C@H]1N(C1CCCCC1)C(=O)c1ccccc12 | x | x | 19.2 | 64.4* | x | 10.8 | 0.6 | -7.6
O=C(COc1ccc(Br)cc1)N1CCN(C2CCCC2)CC1 | 0.8 | 11.5 | 3.8 | 85.2* | 0.6 | 81.5* | -1.4 | -6.7
COc1ccc(N=Cc2c(O)n(CC3CCCO3)c(=O)[nH]c2=O)cc1 (stereo unspecified) | -3.7 | -2.8 | -3.8 | 54.9* | -2.1 | 49.6 | 0.2 | 2.7
CCCCCc1nc2c(c(=O)c3ccccc3n2C)c(=O)n1C1CCCCCC1 | 26.7 | -0.4 | 37.8 | 30.6 | 3.4 | x | x | x
COc1ccc(N=Cc2c(O)n(Cc3cccs3)c(=O)[nH]c2=O)cc1 | 2.1 | 3.7 | -7.5 | 30.6 | -0.8 | x | x | x
